According to ChEMBL document CHEMBL4513216, “Probing the Open Global Health Chemical Diversity Library for Multistage-Active Starting Points for Next-Generation Antimalarials” (ACS Infect Dis, 2020):

assay: Toxicity liver stage against HepG2, at 10uM; type: cell-based; parameters: test concentration 10 uM, cell line HepG2-A16-CD81EGFP; settings: human, HepG2-A16-CD81EGFP cells; read-out: INHIBITION
In short: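 Uninfected HepG2-A16-CD81EGFP cells, 3 × 10^3 per well, 1536-well, plated on prespotted compound at 10 μM final, parasite-free screening media added to match infected plates; puromycin 10 μM positive, DMSO 0.5% negative; run in parallel with 48 h PbLuc assay at 37 °C, 5% CO2; viability by CellTiter-Glo luminescence, normalized to controls.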

Row | Compound | cytotoxicity at 10 µM [%]
1 | O=C(CCCOc1ccccc1)N1CCCC(n2cncn2)C1 (configuration not stated) | -8.57
2 | CCOCC1CN(C(=O)c2cscn2)Cc2cn(C)nc21 (configuration not stated) | -76.6
3 | CCN1CCCC12CCN(Cc1cccnc1OC)CC2 | 13.4
4 | COCCN1CCOCC12CCN(c1ccc(C#N)cc1)CC2 | -2.51
5 | CCNC(=O)c1ccnc(N2CCCC(COc3ccccc3C)C2)c1 (configuration not stated) | 2.08
6 | Cc1nc(C(C)C)sc1C(=O)N(C)Cc1nc(-c2ccccn2)no1 | -0.683
7 | Cc1cc(OCCC(=O)Nc2cccc(F)c2)nnc1C | -2.32
8 | COc1cccc(CN2CCC3(CC2)CCN(c2ncc(C)cn2)C3)c1 | -3.55
9 | CC(=O)NCCNC(=O)c1nc(C2CC2)n(-c2ccccc2Cl)n1 | 9.74
10 | COCCNC(=O)c1sccc1N(C)S(=O)(=O)c1ccc(Cl)cc1 | 6.33
11 | Cn1ccnc1C(=O)NCc1cc(=O)n2c(n1)CN(CC1CC1)CCC2 | 13.8
12 | O=C(CCn1cncn1)N1CCC2(CC1)[C@H](O)C[C@@H]2OCCO | -0.387
13 | CC(=O)c1cc(CN2CCCC23CCN(c2ccccn2)CC3)cs1 | -7.69
14 | O=C(N1CCOCC1)[C@@]12CCO[C@@H]1CCN(C1CCC1)C2 | 3.33
15 | Fc1ccc(F)c(CN2CCC(c3cnccn3)CC2)c1 | -1.61
16 | CCc1cnc(NCC(CC)N2CCOCC2)nc1 (configuration not stated) | 12.8
17 | Cc1ccc(Nc2nccc(C3CCCN(CC(=O)N(C)C)C3)n2)nc1 (configuration not stated) | -2.09
18 | COc1ccccc1C1(CNCc2ccc(C#N)cc2)CCOCC1 | 7.62
19 | Cc1cc(CN2CCN(C(=O)CCc3cccs3)CC2)on1 | -5
20 | COc1ccc(CNc2nncs2)cc1F | -4.23
21 | Cc1cc(C)n(CC2CCCN2Cc2nc(N)c3ccccc3n2)n1 (configuration not stated) | -11.7

Row | Compound | cytotoxicity at 10 µM [%]
22 | Cc1csc(C2CCCN(C(=O)c3cnn4ccc(C)nc34)C2)n1 (configuration not stated) | 2.56
23 | CN(C)C1COC2(CCN(S(=O)(=O)c3ccc(F)cc3)CC2)C1 (configuration not stated) | -129
24 | CCOCC(=O)N1CC(=O)Nc2cc(Br)ccc21 | 8.09
25 | COCCN1CCC2(CC1)CC1(CCN(S(C)(=O)=O)CC1)N(C)C2=O | 0.964
26 | CNC(=O)NC(=O)COc1c(C(C)=O)ccc(Cl)c1Cl | 26.6
27 | O=C(CCNC(=O)c1cccc(OC(F)F)c1)Nc1cccnc1 | 0.258
28 | CCCN1CCN(C(=O)Nc2ccccc2Cl)[C@H]2CS(=O)(=O)C[C@H]21 | 1.54
29 | CC(C)c1cc(C(=O)N2CCOC3(CCNCC3)C2)no1 | 3.65
30 | CCC(O)CN1CCN(C(=O)c2sccc2C(C)C)CC1 (configuration not stated) | 6.89
31 | COC1CCCN(Cc2nc(Cc3ccccc3F)no2)C1 (configuration not stated) | -4.23
32 | Cc1cc(C)cc(CNCCS(=O)(=O)N2CCOCC2)c1 | 1.05
33 | Cc1nn(C)c(C)c1NC(=O)CNc1cc(C(F)(F)F)ccc1F | 13.4
34 | CCN(CC1CCOC1)C(=O)CSCC(=O)Nc1ccc(C)cc1 (configuration not stated) | -7.04
35 | NC(=O)NC1CCN(Cc2ccc3c(c2)CCC3)CC1 | -3.19
36 | CN1CCN(Cc2c[nH]cn2)CC12CCC(=O)N(CC1CC1)CC2 (configuration not stated) | 2.98
37 | CN(C)c1nccnc1N1CC[C@@]2(O)CCNC[C@H]2C1 | 7.12
38 | Cc1ccn(-c2ccc(NCc3ccccc3F)nn2)n1 | 3.66
39 | Cc1ccc(C(=O)NCCS(C)(=O)=O)c(=O)[nH]1 | -9.32
40 | COc1cccc(CCNCc2c(C)nn(C)c2N(C)C)c1 | -1.6
41 | COc1cccc(C2CCCN2C(=O)c2ccc(=O)n(C)c2)c1 (configuration not stated) | -1.72
42 | CC1CCCN(Cc2ccc(C(N)=O)cc2)C1 (configuration not stated) | -10.4

Row | Compound | cytotoxicity at 10 µM [%]
43 | CS(=O)(=O)N1C[C@@H]2OCC(=O)N(CC3CC3)[C@@H]2C1 | -13.8
44 | Cc1cc(C)c2nc(CN3C[C@H](CCO)[C@@H](N)C3)cc(O)c2c1 | 5.29
45 | Cc1cc(C(C)NC(=O)CCn2nnc3ccccc3c2=O)c(C)o1 (configuration not stated) | 3.81
46 | Cc1nc(C)n(CCC(=O)N2CCc3ncc(Cl)cc3C2)n1 | 2.67
47 | Cc1cc(C)c2cc(CNC3CCCCC3)c3nn(C)c(=O)n3c2c1 | -4.55
48 | Cc1nccc(N2CCC(=O)N(Cc3ccc(F)cc3)C(C(C)C)C2)n1 (configuration not stated) | -0.449
49 | COCCN(C)C(C(=O)O)c1ccc(F)c(C)c1 (configuration not stated) | 1.87
50 | Cc1ccccc1-c1noc(CN2CCc3nn(C)c(=O)cc3C2)n1 | -12.5
51 | Cc1ccc(CN2CC[C@@H](NC(=O)c3cccnc3)[C@H](O)C2)o1 | 2.52
52 | O=C(C1CCOC1)N1CCC2(CC1)CN(Cc1nccs1)CCO2 (configuration not stated) | -75
53 | O=C(NCc1ccncc1)N(Cc1ccccc1F)C1CC1 | -3.32
54 | O=C(CSCC1CC1)N1CCCC(c2nccn2Cc2cccnc2)C1 (configuration not stated) | 3.86
55 | Cc1cnn(CCC(=O)Nc2cccnc2N2CCC(CO)CC2)c1 | -2
56 | CC(C)CN1CCS(=O)(=O)[C@@H]2CCN(S(=O)(=O)C3CC3)CC[C@@H]21 | 7.8
57 | CN1CCS(=O)(=O)[C@@H]2CCN(C(=O)c3ccccc3)CC[C@@H]21 | -127
58 | c1cnc(NC2COC3(CCN(Cc4ccoc4)CC3)C2)nc1 (configuration not stated) | 2.11
59 | O=C(NS(=O)(=O)c1ccc(C2CCCCC2)cc1)C1COCCO1 (configuration not stated) | 7.02
60 | CCc1nccc(CN2CCCC(c3nn(C)c(=O)n3CC)C2)n1 (configuration not stated) | -3.69
61 | Cn1c(CS(=O)(=O)Cc2cccc(Cl)c2)cc(=O)n(C)c1=O | 8.17
62 | Fc1cccc(CN2CCOCC3(CCN(C4CCOCC4)C3)C2)c1 (configuration not stated) | -0.503
63 | CCCOCCn1ncc(N2CCCC2)cc1=O | -10.7

Row | Compound | cytotoxicity at 10 µM [%]
64 | N[C@H]1CN(C(=O)c2ccc(CO)cc2)C[C@@H]1C1CC1 | 2.56
65 | Cc1cnn(CC(C)NCc2ccc(OCC(N)=O)cc2)c1 (configuration not stated) | -11.7
66 | O=C(C(CNCc1ccco1)c1ccccc1)N1CCOCC1 (configuration not stated) | -2.1
67 | CNc1cc(C)nc(-c2cc(NC3CCNCC3)nc3[nH]ccc23)n1 | -2.98
68 | Cc1noc2ncc(C(=O)N(CC3CCOC3)C3CC3)cc12 (configuration not stated) | -6.64
69 | CCc1oc(C(=O)NC(C)c2ncn[nH]2)cc1CN1CCCC1 (configuration not stated) | -5.92
70 | Cc1noc(C2CCCN(C(=O)c3cccc(Cl)c3)C2)n1 (configuration not stated) | -1.58
71 | COCCN1C(=O)[C@@H]2CC[C@H]1CN(Cc1nnc(C3CC3)o1)C2 | 11.6
72 | CN1CCO[C@@H]2CN(C(=O)COc3cccc(Cl)c3)C[C@@H]2C1 | -9.58
73 | COc1cc(C)c(C2CC(=O)NCc3nc4sccn4c32)cc1C (configuration not stated) | -2.19
74 | CCCc1cc(=O)[nH]c(-c2ccccc2CN(C)CCn2cccn2)n1 | -1.41
75 | Cc1cc(CN(C)CC2CCCN(CCc3ccc(Cl)cc3)C2)[nH]n1 (configuration not stated) | -12.5
76 | COCc1cc(CC2(NCc3ccccc3Cl)COC2)no1 | -9.09
77 | COCc1ccc(C(=O)N2CCCN(c3ccc(F)cc3)CC2)s1 | -8.92
78 | CCN(CC)C(=O)C1CCC2(CCNCC2)CO1 (configuration not stated) | -146
79 | CC(=O)NCc1ccc(-n2ccnc2C)nc1 | -6.49
80 | Cc1cnc(N2CCC(OCCN3CCCCC3)C2)nc1C (configuration not stated) | -43.9
81 | Cc1noc(C)c1-c1ccc(C2CCCN2C(=O)c2ccncn2)nc1 (configuration not stated) | -4.45
82 | Cc1ccccc1N1CCN(C2CCCN(C(=O)CCC(C)C)C2)CC1 (configuration not stated) | -5.95
